According to article PMC3769431 (Structure (London, England : 1993), 2013):

Assays:
p38α (unphosphorylated) [1] = biological target: p38α (unphosphorylated) (UniProt Q16539); assay: ITC
p38α [2] = biological target: T1, p38α (Homo sapiens, UniProt Q16539); assay: Small angle X-ray scattering, resting-state complex with unphosphorylated p38α; conditions: SAXS, GNOM
Summary of the method: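 Unphosphorylated p38α was mixed 1:1 with PTPSL 331–655 or STEP 214–539 for 30 min on ice, then SEC-purified in 50 mM HEPES pH 6.8, 150 mM NaCl, 5 mM DTT. Samples were 0.4–4.0 mg/ml (PTPSL) or 1.0–4.0 mg/ml (STEP), filtered, flowed through a 1 mm capillary and exposed 30 s or 180 s at a synchrotron beamline. Dmax came from the P(r) function.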

p38α [3] = biological target: T1, p38α; conditions: 2011, cited from earlier work; for dephosphorylation of p38α (in words): in vitro phosphatase assays, ref Zhang et al.
p38α (unphosphorylated) [4] = biological target: p38α (unphosphorylated) (UniProt Q16539 1-360); assay: ITC
p38α (unphosphorylated) (UniProt Q16539 1-360), sequence (Q16539 whole entry): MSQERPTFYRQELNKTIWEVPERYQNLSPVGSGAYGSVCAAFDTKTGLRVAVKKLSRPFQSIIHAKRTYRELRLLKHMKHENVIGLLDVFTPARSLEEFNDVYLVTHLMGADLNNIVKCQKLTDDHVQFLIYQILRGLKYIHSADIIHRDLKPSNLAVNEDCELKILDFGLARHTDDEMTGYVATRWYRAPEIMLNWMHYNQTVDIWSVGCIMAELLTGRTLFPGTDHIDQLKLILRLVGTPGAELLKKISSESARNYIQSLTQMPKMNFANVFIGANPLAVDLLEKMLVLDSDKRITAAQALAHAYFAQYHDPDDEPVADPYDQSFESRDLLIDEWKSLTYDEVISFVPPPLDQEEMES

p38α [5] = biological target: T1, p38α; assay: NMR chemical shift perturbation, 2D [1H,15N] TROSY of [2H,15N]-p38α; format: binding; conditions: for interaction with p38α by NMR (in words): 2D [1H,15N] TROSY, 800 MHz, 50 mM HEPES pH 6.8, 150 mM NaCl, 5 mM dithiothreitol; for interaction with p38α by NMR (in words) / number of p38α peaks with CSPs on complex formation / number of p38α peaks with line-widths broadened beyond detection / number of perturbed p38α peaks in fast exchange: 298 K; for number of p38α peaks with CSPs on complex formation / number of p38α peaks with line-widths broadened beyond detection / number of perturbed p38α peaks in fast exchange: free vs bound p38α, SEC-purified 1:1 complex, NMR buffer pH 6.8
p38α [6] = biological target: T1, p38α; assay: Isothermal titration calorimetry; format: binding
[7] = ITC, 25 °C, 10 mM Tris pH 7.5, 150 mM NaCl, 0.1 mM EDTA, 0.5 mM TCEP

p38α (unphosphorylated) (UniProt Q16539), sequence (Q16539 whole entry): as above
T1 sequence (Q16539 whole entry): as above

Question: With STEP_(M285A/I307A) (domain or fragment) as the molecule, how does the Kd (p38α (unphosphorylated) [1]) read?
Answer: 592 nM

Question: What about the dH (p38α (unphosphorylated) [1]) of the same molecule?
Answer: -27.6 kcal/mol

Question: Which “Dmax (P(r) function calculation)” value (p38α [2]) does the source give for “p38:PTPRR: 1:1 complex of unphosphorylated p38α with PTPSL 331–655” here?
Answer: 105 Å

Question: What about the “Rg (P(r) function calculation)” value (p38α [2]) of the same molecule?
Answer: 34.1 Å

Question: With “STEP (residues 214–539) (domain or fragment)” as the molecule, how does the Kd (p38α (unphosphorylated) [1]) read?
Answer: 577 nM

Question: And the dH (p38α (unphosphorylated) [1])?
Answer: -28.8 kcal/mol

Question: With PSChimera (from UniProt Q15256 332-373) as the molecule, how does the Kd (p38α (unphosphorylated) [1]) read?
Answer: 309 nM

Question: What about the dH (p38α (unphosphorylated) [1]) of the same molecule?
Answer: -27.2 kcal/mol

Question: What does the source list for STEP_(F274A/F281A) (domain or fragment)?
Answer: Kd (p38α (unphosphorylated) [1]): 1070 nM; dH (p38α (unphosphorylated) [1]): -24.2 kcal/mol

B1: HePTP: KIM-PTP HePTP (PTPN7, LC-PTP) (protein, UniProt P35236 1-360, looked up)
Tyrosine-protein phosphatase …: MVQAHGGRSRAQPLTLSLGAAMTQPPPEKTPAKKHVRLQERRGSNVALMLDVRSLGAVEPICSVNTPREVTLHFLRTAGHPLTRWALQRQPPSPKQLEEEFLKIPSNFVSPEDLDIPGHASKDRYKTILPNPQSRVCLGRAQSQEDGDYINANYIRGYDGKEKVYIATQGPMPNTVSDFWEMVWQEEVSLIVMLTQLREGKEKCVHYWPTEEETYGPFQIRIQDMKECPEYTVRQLTIQYQEERRSVKHILFSAWPDHQTPESAGPLLRLVAEVEESPETAAHPGPIVVHCSAGIGRTGCFIATRIGCQQLKARGEVDILGIVCQLRLDRGGMIQTAEQYQFLHHTLALYAGQLPEEPSP
Question: With B1 as the molecule, how does the “dephosphorylation of p38α (in words)” value (p38α [3]) read?
Answer: can both readily dephosphorylate p38α

B2: STEP_(F281A/I307A) (domain or fragment)
chain: GLQERRGSNVSLTLDMCTPGCNEEGFGYLMSPREESAREYLLSASRVLQAEELHEKALDPFLLQAEFAEIPMNFVDPKEYDIPGLVRKNRYKTALPNPHSRVCLTSPDPDDPLSSYINANYIRGYGGEEKVYIATQGPIVSTVADFWRMVWQEHTPIIVMITNIEEMNEKCTEYWPEEQVAYDGVEITVQKVIHTEDYRLRLISLKSGTEERGLKHYWFTSWPDQKTPDRAPPLLHLVREVEEAAQQEGPHCAPIIVHCSAGIGRTGCFIATSICCQQLRQEGVVDILKTTCQLRQDRGGMIQTCEQYQFVHHVMSLYEKQLSHQS
Question: Which results are given for B2?
Answer: Kd (p38α (unphosphorylated) [4]): 1060 ± 36 nM; dH (p38α (unphosphorylated) [4]): -34.3 ± 1.1 kcal/mol

B3: STEPCAT: STEPCAT (residues 244–539), catalytic domain (protein, UniProt P54829 244-539, looked up, fragment)
chain: GSNVSLTLDMCTPGCNEEGFGYLMSPREESAREYLLSASRVLQAEELHEKALDPFLLQAEFFEIPMNFVDPKEYDIPGLVRKNRYKTILPNPHSRVCLTSPDPDDPLSSYINANYIRGYGGEEKVYIATQGPIVSTVADFWRMVWQEHTPIIVMITNIEEMNEKCTEYWPEEQVAYDGVEITVQKVIHTEDYRLRLISLKSGTEERGLKHYWFTSWPDQKTPDRAPPLLHLVREVEEAAQQEGPHCAPIIVHCSAGIGRTGCFIATSICCQQLRQEGVVDILKTTCQLRQDRGGMI
modifications: catalytic domain
Question: With B3 as the molecule, how does the “interaction with p38α by NMR (in words)” value (p38α [5]) read?
Answer: non-specific interactions throughout the p38α surface

Question: With GLQERRGSNVSLTLDMSSLGNIEPFVSIPTPREKVAMEYLQS (peptide, UniProt Q15256 332-373, looked up) [PTPSL_(KIMKIS) (residues 332–373)] as the molecule, how does the Kd (p38α (unphosphorylated) [4]) read?
Answer: 1530 ± 23 nM

Question: What about the dH (p38α (unphosphorylated) [4]) of the same molecule?
Answer: -38.8 ± 6.1 kcal/mol

B4: PTPSL (residues 332–655) (domain or fragment, UniProt Q15256 332-655, looked up)
chain: GLQERRGSNVSLTLDMSSLGNIEPFVSIPTPREKVAMEYLQSASRILTRSQLRDVVASSHLLQSEFMEIPMNFVDPKEIDIPRHGTKNRYKTILPNPLSRVCLRPKNVTDSLSTYINANYIRGYSGKEKAFIATQGPMINTVDDFWQMVWQEDSPVIVMITKLKEKNEKCVLYWPEKRGIYGKVEVLVISVNECDNYTIRNLVLKQGSHTQHVKHYWYTSWPDHKTPDSAQPLLQLMLDVEEDRLASQGRGPVVVHCSAGIGRTGCFIATSIGCQQLKEEGVVDALSIVCQLRMDRGGMVQTSEQYEFVHHALCLYESRLSAET
Question: With B4 as the molecule, how does the “relative binding affinity for p38α (in words)” value (p38α [6]; ITC) read?
Answer: the highest affinity interaction with p38α among the KIM-PTPs

Question: And the TΔS (p38α [6]; [7])?
Answer: -21.4 ± 1.4 kcal/mol

Question: What about the ΔG (p38α [6]; [7]) of the same molecule?
Answer: -8.8 ± 0.1 kcal/mol

Question: What about the “times tighter binding to p38α than PTPSLKIM” value (p38α [6]; ITC, relative to PTPSLKIM) of the same molecule?
Answer: ~ 7 times

Question: What about the “times tighter binding to p38α than HePTP” value (p38α [6]; relative to HePTP) of the same molecule?
Answer: ~6 times

Question: What about the “number of p38α peaks with CSPs on complex formation” value (p38α [5]) of the same molecule?
Answer: 41 peaks

Question: And the “number of p38α peaks with line-widths broadened beyond detection” value (p38α [5])?
Answer: 5 peaks

Question: What about the “number of perturbed p38α peaks in fast exchange” value (p38α [5]) of the same molecule?
Answer: 36 peaks

Question: What about the “dephosphorylation of p38α (in words)” value (p38α [3]) of the same molecule?
Answer: the most efficient p38α phosphatase of all tested

Question: And the Kd (p38α (unphosphorylated) [4])?
Answer: 382 ± 65 nM

Question: And the dH (p38α (unphosphorylated) [4])?
Answer: -30.2 ± 1.5 kcal/mol

B5: PTPSLCAT: PTPSLCAT (residues 361–655), catalytic domain (protein)
chain: TPREKVAMEYLQSASRILTRSQLRDVVASSHLLQSEFMEIPMNFVDPKEIDIPRHGTKNRYKTILPNPLSRVCLRPKNVTDSLSTYINANYIRGYSGKEKAFIATQGPMINTVDDFWQMVWQEDSPVIVMITKLKEKNEKCVLYWPEKRGIYGKVEVLVISVNECDNYTIRNLVLKQGSHTQHVKHYWYTSWPDHKTPDSAQPLLQLMLDVEEDRLASQGRGPVVVHCSAGIGRTGCFIATSIGCQQLKEEGVVDALSIVCQLRMDRGGMVQTSEQYEFVHHALCLYESRLSAET
Question: For B5, which “interaction with p38α by NMR (in words)” value (p38α [5]) is on record?
Answer: no interactions between p38α and isolated PTPSLCAT were detected

B6: STEP: STEP (residues 214–539) (protein, UniProt P54829 214-539, looked up, fragment)
chain: TPVFDCVMDIKPEADPTSLTVKSMGLQERRGSNVSLTLDMCTPGCNEEGFGYLMSPREESAREYLLSASRVLQAEELHEKALDPFLLQAEFFEIPMNFVDPKEYDIPGLVRKNRYKTILPNPHSRVCLTSPDPDDPLSSYINANYIRGYGGEEKVYIATQGPIVSTVADFWRMVWQEHTPIIVMITNIEEMNEKCTEYWPEEQVAYDGVEITVQKVIHTEDYRLRLISLKSGTEERGLKHYWFTSWPDQKTPDRAPPLLHLVREVEEAAQQEGPHCAPIIVHCSAGIGRTGCFIATSICCQQLRQEGVVDILKTTCQLRQDRGGMI
Question: For B6, which Kd (p38α [6]; [7]) is on record?
Answer: 577 ± 71 nM

Question: And the TΔS (p38α [6]; [7])?
Answer: -20.3 ± 2.0 kcal/mol

Question: And the ΔG (p38α [6]; [7])?
Answer: -8.5 ± 0.1 kcal/mol

Question: And the ΔH (p38α [6]; [7])?
Answer: -28.8 ± 2.0 kcal/mol

Question: What about the “times tighter binding to p38α than STEPKIM” value (p38α [6]; ITC, relative to STEPKIM) of the same molecule?
Answer: ~ 6 times

Question: And the “additional or larger CSPs (residues) than with the corresponding KIM peptide” value (p38α [5]; comparison with p38α:STEPKIM or p38α:PTPSLKIM spectra)?
Answer: three

Question: What about the “number of p38α peaks with CSPs on complex formation” value (p38α [5]) of the same molecule?
Answer: 58 peaks

Question: What about the “number of p38α peaks with line-widths broadened beyond detection” value (p38α [5]) of the same molecule?
Answer: 18 peaks

Question: What about the “number of perturbed p38α peaks in fast exchange” value (p38α [5]) of the same molecule?
Answer: 40 peaks

Question: What about the “kcat for dephosphorylation of p38α, fold lower than for PTPSL or HePTP” value (p38α [3]; compared with PTPSL or HePTP, ref Balasu et al., 2009, Zhang et al.) of the same molecule?
Answer: ~ 20 fold

Question: What about the “dephosphorylation of p38α (in words)” value (p38α [3]) of the same molecule?
Answer: significantly less efficient than PTPSL and HePTP at dephosphorylating p38α
